Source: ChEMBL document CHEMBL3244382, “Structural requirements for antileukemic activity among the naturally occurring and semisynthetic maytansinoids” (J Med Chem, 1978)
Converted amounts (≈) assume the structure as drawn. The source made the active and inactive calls.

Columns and labels:
Mus musculus [1] = assay: Toxicity in PS mouse allografted with mouse P388 cells assessed as change in body weight at 3.1 ug/kg relative to control; format: organism-based; conditions: in vivo, 0.0031 mg/kg
Procedure, shortened: (§1)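 P388 (PS) leukemia in mice, 6 mice per dose group. Weight change is the difference in grams between treated and control animals. Survivors are recorded on toxicity day, normally 4 days after the first injection.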

Mus musculus [2] = assay: Toxicity in PS mouse allografted with mouse P388 cells assessed as change in body weight at 1.6 ug/kg relative to control; format: organism-based; conditions: in vivo, 0.0016 mg/kg; procedure, shortened: as §1
Mus musculus [3] = assay: Toxicity in PS mouse allografted with mouse P388 cells assessed as change in body weight at 0.8 ug/kg relative to control; format: organism-based; conditions: in vivo, 0.0008 mg/kg
Procedure, shortened: (§2)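 PS (P388 leukemia) mice, six per dose group. Toxicity read as the difference in grams between the weights of treated and control animals.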

Mus musculus [4] = assay: Toxicity in PS mouse allografted with mouse P388 cells assessed as change in body weight at 0.4 ug/kg relative to control; format: organism-based; conditions: in vivo, 0.0004 mg/kg; procedure, shortened: as §2
Mus musculus [5] = assay: Toxicity in PS mouse allografted with mouse P388 cells assessed as change in body weight at 0.2 ug/kg relative to control; format: organism-based; conditions: in vivo, 0.0002 mg/kg; procedure, shortened: as §2
Mus musculus [6] = assay: Toxicity in PS mouse allografted with mouse P388 cells assessed as survival at 50 ug/kg after 4 days; format: organism-based; conditions: in vivo, 0.05 mg/kg, 96 h
Procedure, shortened: (§3)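 PS (P388) leukemic mice, six started per dose group. Toxicity scored as survivors on the toxicity day over the number of mice started. The toxicity day is normally 4 days after the first injection.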

Mus musculus [7] = assay: Toxicity in PS mouse allografted with mouse P388 cells assessed as survival at 25 ug/kg after 4 days; format: organism-based; conditions: in vivo, 0.025 mg/kg, 96 h; procedure, shortened: as §3
Mus musculus [8] = assay: Toxicity in PS mouse allografted with mouse P388 cells assessed as survival at 12.5 ug/kg after 4 days; format: organism-based; conditions: in vivo, 0.0125 mg/kg, 96 h; procedure, shortened: as §3
Mus musculus [9] = assay: Toxicity in PS mouse allografted with mouse P388 cells assessed as survival at 6.2 ug/kg after 4 days; format: organism-based; conditions: in vivo, 0.0062 mg/kg, 96 h; procedure, shortened: as §3
Mus musculus [10] = assay: Toxicity in PS mouse allografted with mouse P388 cells assessed as survival at 3.1 ug/kg after 4 days; format: organism-based; conditions: in vivo, 0.0031 mg/kg, 96 h; procedure, shortened: as §3
Mus musculus [11] = assay: Toxicity in PS mouse allografted with mouse P388 cells assessed as survival at 1.6 ug/kg after 4 days; format: organism-based; conditions: in vivo, 0.0016 mg/kg, 96 h; procedure, shortened: as §3
Mus musculus [12] = assay: Toxicity in PS mouse allografted with mouse P388 cells assessed as survival at 0.8 ug/kg after 4 days; format: organism-based; conditions: in vivo, 0.0008 mg/kg, 96 h; procedure, shortened: as §3
Mus musculus [13] = assay: Toxicity in PS mouse allografted with mouse P388 cells assessed as survival at 0.4 ug/kg after 4 days; format: organism-based; conditions: in vivo, 0.0004 mg/kg, 96 h; procedure, shortened: as §3
Mus musculus [14] = assay: Toxicity in PS mouse allografted with mouse P388 cells assessed as survival at 0.2 ug/kg after 4 days; format: organism-based; conditions: in vivo, 0.0002 mg/kg, 96 h; procedure, shortened: as §3
Mus musculus [15] = assay: Toxicity in PS mouse allografted with mouse P388 cells assessed as survival at 0.1 ug/kg after 4 days; format: organism-based; conditions: in vivo, 0.0001 mg/kg, 96 h; procedure, shortened: as §3
Mus musculus [16] = assay: Toxicity in PS mouse allografted with mouse P388 cells assessed as change in body weight at 50 ug/kg relative to control; format: organism-based; conditions: in vivo, 0.05 mg/kg; procedure, shortened: as §1
Mus musculus [17] = assay: Toxicity in PS mouse allografted with mouse P388 cells assessed as change in body weight at 25 ug/kg relative to control; format: organism-based; conditions: in vivo, 0.025 mg/kg; procedure, shortened: as §1
Mus musculus [18] = assay: Toxicity in PS mouse allografted with mouse P388 cells assessed as change in body weight at 12.5 ug/kg relative to control; format: organism-based; conditions: in vivo, 0.0125 mg/kg; procedure, shortened: as §1
Mus musculus [19] = assay: Toxicity in PS mouse allografted with mouse P388 cells assessed as change in body weight at 6.2 ug/kg relative to control; format: organism-based; conditions: in vivo, 0.0062 mg/kg; procedure, shortened: as §1
Mus musculus [20] = assay: Toxicity in PS mouse allografted with mouse P388 cells assessed as change in body weight at 0.1 ug/kg relative to control; format: organism-based; conditions: in vivo, 0.0001 mg/kg; procedure, shortened: as §2
P388 [21] = assay: Antitumor activity against mouse P388 cells allografted in PS mouse assessed as median survival time at 50 ug/kg relative to control; format: functional
Procedure, shortened: (§4)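 P388 leukemia (PS) in mice, six mice started per dose group. Read-out is T/C: median survival time of the treated group divided by that of the untreated control group, expressed as a percent. The NIH protocol counts a compound as active when T/C > 125%.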

P388 [22] = assay: Antitumor activity against mouse P388 cells allografted in PS mouse assessed as median survival time at 25 ug/kg relative to control; format: functional; procedure, shortened: as §4
P388 [23] = assay: Antitumor activity against mouse P388 cells allografted in PS mouse assessed as median survival time at 12.5 ug/kg relative to control; format: functional; procedure, shortened: as §4
P388 [24] = assay: Antitumor activity against mouse P388 cells allografted in PS mouse assessed as median survival time at 6.2 ug/kg relative to control; format: functional; procedure, shortened: as §4
P388 [25] = assay: Antitumor activity against mouse P388 cells allografted in PS mouse assessed as median survival time at 3.1 ug/kg relative to control; format: functional; procedure, shortened: as §4
P388 [26] = assay: Antitumor activity against mouse P388 cells allografted in PS mouse assessed as median survival time at 1.6 ug/kg relative to control; format: functional; procedure, shortened: as §4
P388 [27] = assay: Antitumor activity against mouse P388 cells allografted in PS mouse assessed as median survival time at 0.8 ug/kg relative to control; format: functional; procedure, shortened: as §4
P388 [28] = assay: Antitumor activity against mouse P388 cells allografted in PS mouse assessed as median survival time at 0.4 ug/kg relative to control; format: functional; procedure, shortened: as §4
P388 [29] = assay: Antitumor activity against mouse P388 cells allografted in PS mouse assessed as median survival time at 0.2 ug/kg relative to control; format: functional; procedure, shortened: as §4
P388 [30] = assay: Antitumor activity against mouse P388 cells allografted in PS mouse assessed as median survival time at 0.1 ug/kg relative to control; format: functional; procedure, shortened: as §4
Tubulin (Homo sapiens) = Tubulin (Homo sapiens) (UniProt P68371+Q9H4B7+P0DPH7+P68366+Q13509+Q71U36+P04350+Q3ZCM7+P07437+P68363+Q9BQE3+Q6PEY2+Q13885+Q9BVA1+Q9BUF5); assay: Inhibition of brain tubulin polymerization (unknown origin) at 37 degC by spectrophotometry
Paracentrotus lividus = assay: Antimitotic activity against sea urchin eggs assessed as drug level causing inhibition of mitosis; format: functional; conditions: Egg
KB = assay: Cytotoxicity against human KB cells; format: functional; conditions: read-out: ED50 (the source's name)

COc1cc2cc(c1Cl)N(C)C(=O)C[C@H](OC(=O)[C@H](C)N(C)C(=O)CC(C)C)[C@]1(C)O[C@H]1[C@H](C)[C@@H]1C[C@@](O)(NC(=O)O1)[C@H](OC)/C=C/C=C(\C)C2 gave an Activity (Mus musculus [1]) of 0.2 g, an Activity (Mus musculus [2]) of -1.3 g and an Activity (Mus musculus [3]) of 0.7 g. For the same molecule, the Activity (Mus musculus [4]) was -1.1 g, the Activity (Mus musculus [5]) was -0.6 g and the Activity (Mus musculus [6]) was “Non-toxic”. For the same molecule, the Activity (Mus musculus [7]) was “Non-toxic”, the Activity (Mus musculus [8]) was “Non-toxic” and the Activity (Mus musculus [9]) was “Non-toxic”. For the same molecule, the Activity (Mus musculus [10]) was “Non-toxic”, the Activity (Mus musculus [11]) was “Non-toxic” and the Activity (Mus musculus [12]) was “Non-toxic”. The Activity (Mus musculus [13]) was “Non-toxic”, the Activity (Mus musculus [14]) was “Non-toxic” and the Activity (Mus musculus [15]) was “Non-toxic”. For the same molecule, the Activity (Mus musculus [16]) was -0.5 g, the Activity (Mus musculus [17]) was -0.4 g and the Activity (Mus musculus [18]) was 1.3 g. For the same molecule, the Activity (Mus musculus [19]) was 0.8 g, the Activity (Mus musculus [20]) was 1.4 g and the T/C (P388 [21]) was less than 80%. It also gave a T/C (P388 [22]) of 116%, a T/C (P388 [23]) of 187% and a T/C (P388 [24]) of 154%. The T/C (P388 [25]) was 158%, the T/C (P388 [26]) was 154% and the T/C (P388 [27]) was 133%. The T/C (P388 [28]) was 125%, the T/C (P388 [29]) was 125% and the T/C (P388 [30]) was 120%. The inhibition (Tubulin (Homo sapiens)) was “Active” and the Activity (Paracentrotus lividus) was 1 ×10⁻⁸ mol/L.

Work on COc1cc2cc(c1Cl)N(C)C(=O)C[C@H](OC(=O)C(C)C)[C@]1(C)O[C@H]1[C@H](C)[C@@H]1C[C@@](O)(NC(=O)O1)[C@H](OC)/C=C/C=C(\C)C2OC(C)=O (stereo not given in full) yielded an Activity (Mus musculus [1]) of -0.4 g, an Activity (Mus musculus [2]) of -0.7 g and an Activity (Mus musculus [3]) of -1 g. For the same molecule, the Activity (Mus musculus [4]) was -0.6 g, the Activity (Mus musculus [5]) was -1.3 g and the Activity (Mus musculus [6]) was “Non-toxic”. For the same molecule, the Activity (Mus musculus [7]) was “Non-toxic”, the Activity (Mus musculus [8]) was “Non-toxic” and the Activity (Mus musculus [9]) was “Non-toxic”. The Activity (Mus musculus [10]) was “Non-toxic”, the Activity (Mus musculus [11]) was “Non-toxic” and the Activity (Mus musculus [12]) was “Non-toxic”. For the same molecule, the Activity (Mus musculus [13]) was “Non-toxic”, the Activity (Mus musculus [14]) was “Non-toxic” and the Activity (Mus musculus [15]) was “Non-toxic”. The Activity (Mus musculus [16]) was -1 g, the Activity (Mus musculus [17]) was -0.9 g and the Activity (Mus musculus [18]) was -0.8 g. It also gave an Activity (Mus musculus [19]) of -0.9 g, an Activity (Mus musculus [20]) of -0.5 g and a T/C (P388 [21]) of less than 80%. For the same molecule, the T/C (P388 [22]) was 170%, the T/C (P388 [23]) was 179% and the T/C (P388 [24]) was 166%. For the same molecule, the T/C (P388 [25]) was 150%, the T/C (P388 [26]) was 162% and the T/C (P388 [27]) was 137%. For the same molecule, the T/C (P388 [28]) was 133%, the T/C (P388 [29]) was 125% and the T/C (P388 [30]) was 125%. For the same molecule, the EC50 (KB) was 0.0015 ng/mL (≈ 0.00216 nM), the inhibition (Tubulin (Homo sapiens)) was “Active” and the Activity (Paracentrotus lividus) was 1 ×10⁻⁷ mol/L.
